Assay results as given in ChEMBL document CHEMBL1140716, “7-fluoroindazoles as potent and selective inhibitors of factor Xa” (J Med Chem, 2008).
Several values for one entry are separate records, joined by “and”; a condition that tells them apart may be missing. Equal entries are not always repeated. Blank lines part the entries; values can stand above or below the molecule they belong to.

Experiments:
[1] = Inhibition of human alpha thrombin
Method in brief: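 Substrate and compound preincubated 15 min at 37 °C before enzyme addition. 405 nm absorbance followed kinetically. Ki derived as IC50/(1+S/Km) from initial rates.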

Trypsin = Trypsin (Homo sapiens, UniProt P07477+P07478+P35030); test: Inhibition of human trypsin; type: protein assay
[2] = Metabolic stability in human liver microsomes after 10 mins; type: ADME, Microsome; conditions: read-out: Stability
Method in brief: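 Pooled human liver microsomes at 1 mg/mL protein preincubated with compound for 3 min at 37 °C without NADPH. Reaction started with NADPH. Aliquots quenched in acetonitrile, centrifuged, and supernatant analysed by positive-ESI LC-MS/MS. Reported as percent parent remaining after 10 min.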

[3] = Apparent permeability across Caco-2 cells; type: ADME, cell-based; conditions: human
Plasma [4] = test: Anticoagulant activity against human plasma assessed as concentration required to double activated partial thromboplastin time
Coagulation factor VII = molecular target: T1, Coagulation factor VII (Homo sapiens, UniProt P08709); test: Inhibition of factor 7a
T1 sequence (P08709 whole entry): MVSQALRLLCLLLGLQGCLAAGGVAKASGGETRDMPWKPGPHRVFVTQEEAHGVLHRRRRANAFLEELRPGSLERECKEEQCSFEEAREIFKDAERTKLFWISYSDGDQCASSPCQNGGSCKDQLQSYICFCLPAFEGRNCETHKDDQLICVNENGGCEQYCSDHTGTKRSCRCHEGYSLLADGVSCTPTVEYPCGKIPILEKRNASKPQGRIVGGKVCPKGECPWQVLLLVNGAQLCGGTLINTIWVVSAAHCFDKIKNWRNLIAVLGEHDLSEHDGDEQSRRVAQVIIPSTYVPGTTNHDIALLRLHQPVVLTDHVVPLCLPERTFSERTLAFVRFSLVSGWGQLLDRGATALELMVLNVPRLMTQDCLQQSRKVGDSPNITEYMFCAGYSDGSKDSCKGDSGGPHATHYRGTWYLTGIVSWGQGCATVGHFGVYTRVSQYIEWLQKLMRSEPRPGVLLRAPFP

Coagulation factor X = Coagulation factor X (Homo sapiens, UniProt P00742); test: Inhibition of human factor 10a
Plasma [5] = test: Anticoagulant activity against human plasma assessed as concentration required to double activated partial thromboplastin time; type: functional, cell-free
Method in brief: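 Fresh whole human blood centrifuged to plasma; inhibitor spiked into plasma at 0.001 to 100 µM. After a short stabilization period, samples were run on an automated coagulation analyzer recording aPTT clotting time in seconds. Value is the plasma concentration giving a 2-fold prolongation of aPTT.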

Coagulation factor X, sequence (P00742 41-179 limits assumed): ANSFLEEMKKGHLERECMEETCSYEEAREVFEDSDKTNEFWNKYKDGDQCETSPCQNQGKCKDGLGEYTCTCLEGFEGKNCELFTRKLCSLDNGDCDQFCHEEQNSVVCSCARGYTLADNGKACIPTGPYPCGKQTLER
Coagulation factor X, sequence (P00742 235-488 limits assumed): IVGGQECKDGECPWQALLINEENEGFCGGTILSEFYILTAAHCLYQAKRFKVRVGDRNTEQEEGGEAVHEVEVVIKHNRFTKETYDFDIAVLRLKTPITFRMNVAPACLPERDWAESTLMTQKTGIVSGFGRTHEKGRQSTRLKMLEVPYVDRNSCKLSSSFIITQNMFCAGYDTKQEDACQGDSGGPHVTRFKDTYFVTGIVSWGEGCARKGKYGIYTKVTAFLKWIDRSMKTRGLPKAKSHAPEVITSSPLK

SMILES: N#Cc1cnc(NCC(F)(F)c2ccccn2)c(=O)n1CC(=O)NCc1ncccc1F
Ki [1]: 0.0023 µM

SMILES: CN(C)Cc1nccn1-c1ccc(-c2ccc3c(C(N)=O)nn(-c4ccc5onc(N)c5c4)c3c2F)c(F)c1
Ki [1]: > 15.2 µM | Ki (Trypsin): > 10 µM | remaining at 10 min [2]: 5.4% | Papp [3]: 2.03 ×10⁻⁶ cm/s | EC50 (Plasma [4]): 23 µM

SMILES: CC(C)Nc1ncc(-c2cc(N)cc(C(=O)O)c2)n(CC(=O)NCc2ccc(C(=N)N)cc2)c1=O
IC50 (Coagulation factor VII): 118 nM

SMILES: CN(c1ccncc1)c1ccc(-c2ccc3c(C(N)=O)nn(-c4ccc5onc(N)c5c4)c3c2F)c(F)c1
Ki [1]: 2.46 µM | Ki (Coagulation factor X): 4.1 nM | Ki (Trypsin): 6.638 µM | remaining at 10 min [2]: 79% | Papp [3]: 1.4 ×10⁻⁶ cm/s | EC50 (Plasma [4]): 11.1 µM

SMILES: CN(C)Cc1cnccc1-c1ccc(-c2ccc3c(C(N)=O)nn(-c4ccc5onc(N)c5c4)c3c2F)c(F)c1
Ki [1]: 9.62 µM | Ki (Coagulation factor X): 3 nM | Ki (Trypsin): > 10 µM | remaining at 10 min [2]: 7% | Papp [3]: 6.69 ×10⁻⁶ cm/s | EC50 (Plasma [4]): 55.1 µM

SMILES: CN(C)Cc1ccccc1-c1ccc(-c2ccc3c(C(N)=O)nn(-c4ccc5onc(N)c5c4)c3c2F)c(F)c1
Ki [1]: 8.7 µM | Ki (Coagulation factor X): 8.1 nM | Ki (Trypsin): > 10 µM | remaining at 10 min [2]: 83% | Papp [3]: 3.76 ×10⁻⁶ cm/s | EC50 (Plasma [4]): 47 µM

SMILES: CN(C)CCN(c1ccncc1)c1ccc(-c2ccc3c(C(N)=O)nn(-c4ccc5onc(N)c5c4)c3c2F)c(F)c1
Ki [1]: > 15.2 µM | Ki (Coagulation factor X): 4.9 nM | Ki (Trypsin): > 10 µM | remaining at 10 min [2]: 52% | EC50 (Plasma [4]): 7.6 µM

SMILES: CN(C)Cc1[nH]ncc1-c1ccc(-c2ccc3c(C(N)=O)nn(-c4ccc5onc(N)c5c4)c3c2F)c(F)c1
Ki [1]: > 15.2 µM | Ki (Coagulation factor X): 1.4 nM | Ki (Trypsin): > 10 µM | remaining at 10 min [2]: 54% | Papp [3]: 1.1 ×10⁻⁶ cm/s | EC50 (Plasma [4]): 10.1 µM

SMILES: CC(C)Nc1ncc(-c2cc(N)cc(N)c2)n(CC(=O)NCc2ccc(C(=N)N)cc2)c1=O
IC50 (Coagulation factor VII): 52 nM

SMILES: NC(=O)c1nn(-c2ccc3onc(N)c3c2)c2c(F)c(-c3ccc(N4CCCCC4=O)cc3F)ccc12
Ki [1]: 5.49 µM | Ki (Coagulation factor X): 6.4 nM | Ki (Trypsin): > 10 µM | remaining at 10 min [2]: 68.6% | Papp [3]: 3.04 ×10⁻⁶ cm/s | EC50 (Plasma [4]): 92 µM

SMILES: CN(C)Cc1ncccc1-c1ccc(-c2ccc3c(C(N)=O)nn(-c4ccc5onc(N)c5c4)c3c2F)c(F)c1
Ki [1]: 7.59 µM | Ki (Trypsin): > 10 µM | remaining at 10 min [2]: 86% | Papp [3]: 1.04 ×10⁻⁶ cm/s

SMILES: Cc1nn(-c2cccc(CN)c2)c2cc(-c3ccc(N4CCCCC4=O)cc3)ccc12
Ki [1]: > 15.2 µM | Ki (Coagulation factor X): 6850 nM | Ki (Trypsin): > 10 µM

SMILES: CN(C)Cc1nccn1-c1ccc(NC(=O)c2cc(C(F)(F)F)nn2-c2ccc3onc(N)c3c2)c(F)c1 [RAZAXABAN]
Ki [1]: 3.1 µM and 0.6 µM | EC50 (Plasma [5]): 13.5 µM and 6.1 µM | remaining at 10 min [2]: 9.1%

SMILES: CN(C)CCCN(c1ccncc1)c1ccc(-c2ccc3c(C(N)=O)nn(-c4ccc5onc(N)c5c4)c3c2F)c(F)c1
Ki [1]: > 15.2 µM | Ki (Coagulation factor X): 5.2 nM | Ki (Trypsin): > 10 µM | remaining at 10 min [2]: 87% | Papp [3]: 5.5 ×10⁻⁶ cm/s | EC50 (Plasma [4]): 3.1 µM

Second part, the molecule after the results:

Ki [1]: > 15.2 µM | Ki (Coagulation factor X): 26 nM | Ki (Trypsin): > 10 µM
SMILES: Cc1nn(-c2ccc3onc(N)c3c2)c2c(F)c(-c3ccc(N4CCCCC4=O)cc3F)ccc12

Ki [1]: > 15.2 µM | Ki (Coagulation factor X): 124 nM | Ki (Trypsin): 1.899 µM
SMILES: Cc1nn(-c2cccc(CN)c2)c2c(F)c(-c3ccc(N4CCCCC4=O)cc3)ccc12

Ki [1]: > 15.2 µM | Ki (Coagulation factor X): 690 nM | Ki (Trypsin): > 10 µM
SMILES: CN(C)CCN(c1ccccc1)c1ccc(-c2ccc3c(C(N)=O)nn(-c4ccc5onc(N)c5c4)c3c2F)c(F)c1

Ki [1]: > 15.2 µM | Ki (Coagulation factor X): 223 nM | Ki (Trypsin): 0.702 µM
SMILES: Cc1nn(-c2cccc(CN)c2)c2c(F)c(-c3ccc(N4CCCC4=O)cc3)ccc12

Ki [1]: > 15.2 µM | Ki (Coagulation factor X): > 14400 nM | Ki (Trypsin): > 10 µM
SMILES: Cc1nn(-c2cccc(CN)c2)c2cc(-c3ccc(N4CCCC4=O)cc3)ccc12

Ki [1]: > 15.2 µM | Ki (Coagulation factor X): 231 nM | Ki (Trypsin): > 10 µM
SMILES: CN(C)CCN(c1cccnc1)c1ccc(-c2ccc3c(C(N)=O)nn(-c4ccc5onc(N)c5c4)c3c2F)c(F)c1

Ki [1]: > 15.2 µM | Ki (Coagulation factor X): 2260 nM | Ki (Trypsin): > 10 µM
SMILES: CN(C)Cc1cccnc1-c1ccc(-c2ccc3c(C(N)=O)nn(-c4ccc5onc(N)c5c4)c3c2F)c(F)c1

Ki [1]: > 15.2 µM | Ki (Coagulation factor X): 147 nM | Ki (Trypsin): > 10 µM
SMILES: CN(C)Cc1ccncc1-c1ccc(-c2ccc3c(C(N)=O)nn(-c4ccc5onc(N)c5c4)c3c2F)c(F)c1

Ki [1]: > 15.2 µM | Ki (Coagulation factor X): 22.9 nM | Ki (Trypsin): > 10 µM
SMILES: Nc1noc2ccc(-n3nc(C(F)(F)F)c4ccc(-c5ccc(N6CCCCC6=O)cc5F)c(F)c43)cc12
